Bioassay records deposited in PubChem BioAssay by Sanford-Burnham Center for Chemical Genomics.
A selection: hits, their analogues and other compounds. The true share with any hit is near 1.5%.
EBI2 block: antagonists of human EBI2 receptor; EBI2 beta-arrestin recruitment, luminescence, 7a,25-OHC stimulated; inhibition, % at 5 µM; 360,000 compounds, 0.81% hits; AID 651636; in the data active = inhibition above about 38%;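 note: enzyme fragment complementation signal reports receptor beta-arrestin coupling in cells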
APJ ag: activates the human apelin receptor APJ; AID 2520; CHO-K1 APJ PathHunter beta-arrestin, luminescence; 0% DMSO wells, 100% apelin; activation, % at 20 µM; 330,000 compounds, 0.11% hits;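 active = activation more than six SD over the plate average, tested at 20 µM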
Target sequence (P35414 whole entry, looked up): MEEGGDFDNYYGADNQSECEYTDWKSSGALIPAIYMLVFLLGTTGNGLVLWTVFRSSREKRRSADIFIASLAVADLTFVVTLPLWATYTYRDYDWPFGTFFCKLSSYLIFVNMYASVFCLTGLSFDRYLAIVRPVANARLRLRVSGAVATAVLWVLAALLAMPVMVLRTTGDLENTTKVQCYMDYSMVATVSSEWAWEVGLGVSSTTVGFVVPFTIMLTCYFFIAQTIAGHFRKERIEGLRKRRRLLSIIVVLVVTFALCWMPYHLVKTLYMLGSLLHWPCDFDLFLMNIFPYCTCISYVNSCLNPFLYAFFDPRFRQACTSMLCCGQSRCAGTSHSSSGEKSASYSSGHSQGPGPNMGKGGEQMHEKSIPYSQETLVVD
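Material: engineered CHO-K1 APJ arrestin reporter cells; amount: 1000 CHO-K1 reporter cells seeded per well; incubation: compound stimulation 90 min at 25 °C, detection 60 min; signal: luminescent beta-gal fragment complementation, chemiluminescent substrate; read-out basis: APJ agonist activity; controls: DMSO-only wells as negative, 10 nM Apelin-13 as positive control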
CCR6 antagonist: blocks CCL20-driven beta-arrestin recruitment at human CCR6 | P51684 | CHO-K1 CCR6 PathHunter beta-arrestin, luminescence, CCL20-stimulated | inhibition, % at 20 µM | 340,000 compounds, 0.49% hits | AID 493098;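 active = compounds whose inhibition of the agonist-driven luminescence signal at 20 µM reaches about 50%, limit read from the data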;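 note: cells stimulated with CCL20 at 14 nM final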
CXCR6 block: blocks human CXCR6 beta-arrestin recruitment. O00574. CHO-K1 PathHunter CXCR6 beta-arrestin, luminescence. inhibition, % at 20 µM. 360,000 compounds, 0.36% hits; in the data active = inhibition above about 34%, passing the limit was not always enough;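 note: antagonist mode with CXCL16 agonist at 10 nM final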
APJ antagonist: APJ receptor antagonism | P35414 | inhibition, % at 20 µM | CHO-K1 APJ beta-arrestin complementation, luminescence | 330,000 compounds, 0.32% hits;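 active = inhibition above about 40% at 20 µM, limit read from the data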;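 note: cells challenged with 10 nM apelin-13 agonist together with compound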
APJ antag confirm: APJ receptor antagonism confirmation | APJ beta-arrestin recruitment, luminescence, antagonist mode | inhibition, % at 20 µM | shares compounds with APJ antagonist | AID 2766 | 950 compounds, 66% hits; in the data active = inhibition above about 50%
Numbers stand for hits.

Screening COc1cccc(S(=O)(=O)N(C)C[C@H]2OCc3cnnn3CCCC(=O)N([C@H](C)CO)C[C@@H]2C)c1 returned EBI2 block inactive and CXCR6 block inactive.
CC(C)CNc1nnnc2c1sc1nc(N3CCOCC3)c3c(c12)CC(C)(C)SC3 was read as EBI2 block inactive, APJ ag inactive, CCR6 antagonist inactive, CXCR6 block inactive and APJ antagonist inactive.
For CCc1nc2c(OCc3ccc(F)cc3)cccn2c1N(C)C(=O)COc1ccccc1 the results were EBI2 block inactive and CXCR6 block inactive.
O=C(NC(c1ccc(F)cc1)c1ccc2ccccc2n1)C1CCN(CCOc2ccc(F)cc2)CC1 (stereo not given) was read as EBI2 block inactive and CXCR6 block inactive.
`O=C(Nc1nc2ccccc2s1)c1cnccn1` gave EBI2 block inactive, APJ ag inactive, CCR6 antagonist inactive, CXCR6 block inactive and APJ antagonist inactive.
`CC(C)NC(=O)C1(C)CSCC(=O)N1CCCn1ccnc1` (stereo not given) gave EBI2 block inactive.
For Cc1ccc(NC(=O)CCNS(=O)(=O)c2ccc3c(c2)CCC(=O)N3)cc1 the results were EBI2 block inactive, APJ ag inactive, CCR6 antagonist inactive, CXCR6 block inactive and APJ antagonist inactive.
For COc1ccccc1CNC(=O)CSc1nc(-c2ccccc2)cn1N the results were EBI2 block inactive, APJ ag inactive, CCR6 antagonist inactive, CXCR6 block inactive and APJ antagonist inactive.
For COc1ccc(S(=O)(=O)Cc2ccc(C(=O)NCc3ccccc3OC)o2)cc1 the results were EBI2 block inactive, APJ ag inactive, CCR6 antagonist inactive, CXCR6 block inactive, APJ antagonist 45 and APJ antag confirm inactive.
Screening CC(C)(C)C1C/C(=C/c2ccccn2)C(=O)/C(=C/c2ccccn2)C1 (stereo not given) returned EBI2 block inactive, APJ ag inactive, CCR6 antagonist 65, CXCR6 block inactive, APJ antagonist 45 and APJ antag confirm inactive.
NC(=O)c1sc2nc(-c3ccccc3)c3c(c2c1N)CCCC3 was read as EBI2 block inactive, APJ ag inactive, CCR6 antagonist inactive, CXCR6 block inactive, APJ antagonist 47 and APJ antag confirm inactive.
Screening CN1C(=O)[C@H]2[C@@H](c3ccc(C(F)(F)F)cc3)N[C@]3(CCCN(Cc4ccc(Cl)cc4)C3=O)[C@H]2C1=O returned EBI2 block inactive and CXCR6 block inactive.
For COc1ccc(NC(=O)C2(C)CCN2Cc2ccc(C(C)C)cc2)cc1OC (stereo not given) the results were EBI2 block inactive and CXCR6 block inactive.
Screening CC(c1ccccc1)N1C(=O)OC(C)(C)C1(C)O (stereo not given) returned EBI2 block inactive, APJ ag inactive, CCR6 antagonist inactive, CXCR6 block inactive, APJ antagonist 72 and APJ antag confirm inactive.
`CC(C(=O)OCC(=O)c1cccc([N+](=O)[O-])c1)N1C(=O)C2C3C=CC(C3)C2C1=O` (stereo not given) gave EBI2 block inactive, APJ ag inactive, CCR6 antagonist 51, CXCR6 block inactive, APJ antagonist 48 and APJ antag confirm 62.
`COc1cc(/C=C/C(=O)NCCn2c(C)cc3ccccc32)cc(OC)c1OC` gave EBI2 block inactive, APJ ag inactive, CCR6 antagonist inactive, CXCR6 block inactive and APJ antagonist inactive.
Cc1nc2sccn2c(=O)c1S(=O)(=O)N1CCN(c2ccccc2F)CC1 was read as EBI2 block inactive and CXCR6 block inactive.
`N#CC(c1cccc(Cl)c1)c1ccc2c(C(F)(F)F)cc(C(F)(F)F)nc2n1` (stereo not given) gave EBI2 block inactive, APJ ag inactive, CCR6 antagonist inactive, CXCR6 block inactive, APJ antagonist 46 and APJ antag confirm 76.
CCCNC(=O)C1(C)CCCN(Cc2ccc(Cl)cc2)C1 (stereo not given) was read as EBI2 block inactive and CXCR6 block inactive.
`CC(C)(C)OC(=O)N1CCC[C@H]1c1nnc(SCC(=O)Nc2ccc(Br)cc2)o1` gave EBI2 block inactive, APJ ag inactive, CCR6 antagonist inactive, CXCR6 block 36, APJ antagonist 55 and APJ antag confirm 72.
`COC(=O)/C=C1\OCc2cccc(C)c21` gave EBI2 block inactive.
For O=C(CNc1ccc(Br)cc1)c1ccccc1 the results were EBI2 block inactive, APJ ag inactive, CCR6 antagonist 80.7, CXCR6 block 45.4, APJ antagonist 94.3 and APJ antag confirm 104.0.
For Oc1ccc2ccccc2c1N=Nc1ccccn1 the results were EBI2 block inactive, APJ ag inactive, CCR6 antagonist 63, CXCR6 block 41, APJ antagonist 75 and APJ antag confirm 97.
Screening CCOC(=O)C1CCCN(c2c(NCCN(CC)c3ccccc3)c(=O)c2=O)C1 (stereo not given) returned EBI2 block inactive, APJ ag inactive, CCR6 antagonist inactive, CXCR6 block inactive, APJ antagonist 40 and APJ antag confirm inactive.
Screening Cc1cccc(/C=C/C(=O)c2ccc(N3CCOCC3)cc2)c1 returned APJ ag inactive and APJ antagonist inactive.
Screening COc1ccc(/C=C/C(=O)NC(=S)Nc2cc([N+](=O)[O-])ccc2O)cc1OC returned EBI2 block inactive, APJ ag inactive, CCR6 antagonist inactive, CXCR6 block inactive, APJ antagonist 42 and APJ antag confirm 60.
`CCN(CC)CCN(C(=O)c1ccc(C(=O)c2ccccc2)cc1)c1nc2ccc(OC)cc2s1` gave EBI2 block inactive, APJ ag inactive, CCR6 antagonist inactive, CXCR6 block inactive, APJ antagonist 51.1 and APJ antag confirm inactive.
For CCN(CC)CC(=O)c1c(N)n(Cc2ccccc2)c(=O)n(C)c1=O the results were EBI2 block inactive, APJ ag inactive, CCR6 antagonist inactive, CXCR6 block inactive and APJ antagonist inactive.
`CCC(/C=C1\Oc2ccc(OC)cc2N1C)=C\c1sc2ccccc2[n+]1CCCS(=O)(=O)[O-]` gave EBI2 block inactive, CCR6 antagonist inactive and CXCR6 block inactive.
`CCSc1nnc([C@H](Cc2ccccc2)NC(=O)OC(C)(C)C)o1` gave EBI2 block inactive, APJ ag inactive, CCR6 antagonist inactive, CXCR6 block inactive and APJ antagonist inactive.
Screening COc1ccc(N2CC(C(=O)Nc3ccccc3C(=O)NC3CC3)CC2=O)cc1 (stereo not given) returned EBI2 block inactive, APJ ag inactive, CCR6 antagonist inactive, CXCR6 block inactive, APJ antagonist 41 and APJ antag confirm inactive.
O=C1Nc2ccc(Br)cc2C1=Nc1ccc(-c2nnc3n2CCCCC3)cc1 was read as APJ ag inactive, APJ antagonist 49 and APJ antag confirm 126.
O=C(CCC(=O)Nc1ccc(Br)cc1)N/N=C/c1cc([N+](=O)[O-])ccc1O was read as EBI2 block inactive, APJ ag inactive, CCR6 antagonist 65, CXCR6 block inactive, APJ antagonist 42 and APJ antag confirm inactive.
